Source: PubChem (several laboratories)
Shown are actives, neighbours in structure and some others; about 2.1% of the full set was active somewhere.
PABP polyA inh: blocks human PABP binding to poly(A) RNA; hit rate 1% among 290,000; AID 2014; fluorescence polarization; P11940; inhibition, % at 35 µM;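 further: calls also rest on retests at 20 µM and on dose response follow-up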
Target sequence (P11940 whole entry, looked up): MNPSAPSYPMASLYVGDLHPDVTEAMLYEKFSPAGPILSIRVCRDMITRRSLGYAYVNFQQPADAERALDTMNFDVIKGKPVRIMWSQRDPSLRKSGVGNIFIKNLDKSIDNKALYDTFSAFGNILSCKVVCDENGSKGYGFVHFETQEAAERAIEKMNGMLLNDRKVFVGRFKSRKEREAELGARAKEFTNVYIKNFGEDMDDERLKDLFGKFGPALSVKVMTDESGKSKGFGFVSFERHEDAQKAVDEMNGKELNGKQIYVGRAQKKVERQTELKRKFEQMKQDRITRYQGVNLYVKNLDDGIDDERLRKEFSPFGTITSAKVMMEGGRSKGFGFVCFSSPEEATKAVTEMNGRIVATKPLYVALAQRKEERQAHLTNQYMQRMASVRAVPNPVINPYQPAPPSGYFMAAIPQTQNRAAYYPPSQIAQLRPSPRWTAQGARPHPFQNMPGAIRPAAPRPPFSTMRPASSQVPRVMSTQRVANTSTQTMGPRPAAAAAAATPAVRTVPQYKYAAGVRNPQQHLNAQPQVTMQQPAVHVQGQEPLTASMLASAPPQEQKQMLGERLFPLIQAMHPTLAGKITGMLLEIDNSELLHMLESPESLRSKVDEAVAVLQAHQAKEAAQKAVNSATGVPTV
EBNA-1 inhibitor: blocks EBNA-1 binding to DNA; EBNA-1 DNA binding, fluorescence polarization; inhibition, % at 14.8 µM; hit rate 0.34% among 300,000; in the data active means inhibition above about 28%
HCV NS3 hel inh: inhibitors of Hepatitis C virus NS3 helicase; inhibition, % at 10.9 µM; hit rate 0.56% among 290,000; NS3 helicase DNA unwinding, Cy5 molecular beacon fluorescence; AID 1800;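 active means inhibition above the mean of all tested compounds plus 3 SD, set per campaign, cut at about 35% in these data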;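 further: 0% = DMSO wells and 100% = thioflavine S control wells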
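Measured by: Cy5 fluorescence, 0 and 60 min reads / Assay system: NS3 helicase fragment of HCV / Control set: low DMSO, high thioflavine S at 110 µM / Times: 1 h reaction at 25 °C, ATP-initiated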
eIF4H FP inh: inhibitors of RNA binding by human eIF4H | Q15056 | eIF4H fluorescence polarization binding assay | inhibition, % at 35 µM | hit rate 0.94% among 290,000;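 further: calls also rest on retests at 20 µM and on dose response follow-up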
ZTA counter: blocks Epstein-Barr virus ZTA, an EBNA-1 counter-screen; P03206; ZTA-DNA binding, fluorescence polarization; inhibition, % at 11 µM; hit rate 0.15% among 320,000; AID 2234; in the data active means inhibition above about 33%
PABP1 MLLE inh: inhibitors of microRNA-mediated deadenylation, human PABP1 MLLE binding | P11940 | GST-MLLE / FITC-PAM2 fluorescence polarization | inhibition, % at 20 µM | hit rate 0.36% among 360,000 | AID 588489; in the data active means inhibition above about 35%, passing the limit was not always enough;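 further: plate controls were DMSO wells with GST-MLLE for no effect and wells lacking GST-MLLE protein for full effect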
NS3 helicase cf: HCV NS3 helicase inhibition, confirmation assay. shares compounds with HCV NS3 hel inh. NS3 helicase DNA unwinding, Cy5 molecular beacon fluorescence. inhibition, % at 10.9 µM. hit rate 31% among 1,600. AID 1943;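 active means inhibition above the mean of all tested compounds plus 3 SD, cutoff set per campaign, cut at about 36% in these data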
FID counter trip: displaces DNA intercalator in HCV helicase counter-screen | inhibition, % at 7.9 µM | DNA fluorescent intercalator displacement, fluorescence | hit rate 4% among 1,600 | shares compounds with HCV NS3 hel inh; in the data active means inhibition above about 37%;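 further: 0% = vehicle and 100% = reference compound; higher means more displacement of ethidium bromide from the DNA hairpin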
* marks the source's active call; other numbers are inactive results; u = inconclusive; x = no result given. Unless noted, how the calls were made is not given here.

SMILES	PABP polyA inh	EBNA-1 inhibitor	HCV NS3 hel inh	eIF4H FP inh	ZTA counter	PABP1 MLLE inh	NS3 helicase cf	FID counter trip
Cc1ccc(-c2csc3ncnc(NS(=O)(=O)c4ccc(Cl)cc4)c23)cc1	5	0	50*	0	-5	-2	44*	-25
CCOC(=O)N1CCN(C(=O)CN2C(=O)c3ccccc3S2(=O)=O)CC1	3	9	5	2	-13	-10	x	x
CCCC(=O)NC(c1ccc(Cl)cc1Cl)c1ccc2cccnc2c1O (configuration not stated)	0	-3	5	11	-2	-3	x	x
O=c1nc(/C=C/c2cc([N+](=O)[O-])ccc2Cl)cc(C(F)(F)F)[nH]1	26	11	10	-6	23	8	x	x
COc1cc(S(=O)(=O)N2CCOCC2)ccc1NC(=O)CSc1n[nH]c(=O)[nH]c1=O	-2	3	0	8	18	-13	x	x
O=C(NC1CC1)c1cc(-c2ccco2)nc2ccccc12	82*	x	41*	98*	x	-7	34	6
Cc1nn(CC(=O)NCCc2ccco2)c(=O)c2nn(-c3ccccc3)c(C)c12	8	3	48*	60	-4	11	8	-7
Oc1c(Cl)cc(CN2CCCCC2)c2cccnc12	-2	2	37*	47	-7	5	-8	7
C(=C\c1ccco1)/c1ccc2ccccc2n1	88	6	42*	106	7	-12	6	7
CCOC(=O)NC1(NC2CCCCC2)Oc2ccccc2O1	-5	-7	38*	-3	-26	14	-14	-4
O=c1[nH]n2c(=O)c3c([nH]c2c1N=Nc1cccc(C(F)(F)F)c1)CCCC3	13	27	64*	-3	22	18	79*	20
C=CCNC(=S)NNC(=O)c1cccc(Br)c1	1	-12	4	6	1	-24	x	x
O=[N+]([O-])c1cc(-c2ccc(C(=S)N3CCOCC3)o2)ccc1Cl	-8	-21	18	28	-2	29	x	x
O=c1cc(-c2ccco2)nc(SCc2cccc(Cl)c2)[nH]1	3	-13	45*	4	-3	10	9	-9
CCCOC(=O)C1[C@H]2C(=O)N(Cc3ccco3)C[C@]23C=C[C@H]1O3 (some centres not stated)	1	-4	40*	5	8	7	-6	-8
COc1ccc(CNC(=O)C2CCN(C(=O)N(C)C)CC2)c(OC)c1	11	-5	6	5	6	-12	x	x
Nc1cc(S(=O)(=O)Nc2cc(Cl)ccc2Cl)ccc1N1CCOCC1	-6	4	-5	66	8	33	x	x
Cc1ccc(S(=O)(=O)C(C#N)c2nc3ccccc3nc2N2CCN(C)CC2)cc1 (configuration not stated)	8	-6	-2	u	-17	12	x	x
COC(=O)c1ccccc1-c1ccc(/C=C2\C(=O)N(c3ccccc3)N=C2c2ccccc2)o1	-7	-16	5	-5	-5	12	x	x
Cc1ccc(CC(=O)NC2CCN(Cc3ccccc3)CC2)cc1	0	2	-3	6	-1	-9	x	x
CCOC(=O)c1c(-c2ccccc2)oc2ccc(OCC(=O)NNC(=O)CCC(=O)O)cc12	4	x	41*	-6	x	-2	9	-18
O=C(c1ccco1)N(CCC(c1ccccc1)c1ccco1)Cc1ccccc1 (configuration not stated)	10	-6	50*	43	3	-1	21	-20
COC(=O)c1cc(-c2c(-c3cc(OC)c(OC)c(OC)c3)noc2C)cc([N+](=O)[O-])c1	-6	9	10	-4	-8	12	x	x
